Reference: ChEMBL document CHEMBL1138290 (J Med Chem, 2007)

Assays:
RKO [1] = experiment: Cytotoxicity against human RKO cells with ectopic-inducible expression of p27kip1 after 48 hrs by XTT assay; assay type: functional, cell-based
How it was run: (§1)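 XTT proliferation assay with 48 h incubation with test compound. Each experiment run at least in duplicate (n = 2). IC50 calculated by nonlinear regression of dose-response curves.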

[2] = Cell cycle arrest in KB/HeLa cells assessed as accumulation at G2M phase at 100 nM after 24 hrs by flow cytometric analysis; assay type: functional, cell-based; details: Homo sapiens
How it was run: (§2)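 Subconfluent KB/HeLa cells exposed to a range of compound concentrations for 24 h. Cell cycle phase distribution determined by flow cytometry. Experiments run at least in duplicate (n = 2).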

[3] = Cell cycle arrest in KB/HeLa cells assessed as accumulation at S phase at 1 nM after 24 hrs by flow cytometric analysis; assay type: functional, cell-based; details: Homo sapiens; how it was run: as §2
[4] = Cell cycle arrest in KB/HeLa cells assessed as accumulation at G2/M phase after 24 hrs by flow cytometric analysis; assay type: functional, cell-based; details: Homo sapiens; how it was run: as §2
[5] = Cell cycle arrest in KB/HeLa cells assessed as accumulation at S phase at 316 nM after 24 hrs by flow cytometric analysis; assay type: functional, cell-based; details: Homo sapiens; how it was run: as §2
[6] = Cell cycle arrest in KB/HeLa cells assessed as accumulation at G2M phase at 316 nM after 24 hrs by flow cytometric analysis; assay type: functional, cell-based; details: Homo sapiens; how it was run: as §2
[7] = Cell cycle arrest in KB/HeLa cells assessed as accumulation at G2M phase at 1 nM after 24 hrs by flow cytometric analysis; assay type: functional, cell-based; details: Homo sapiens; how it was run: as §2
[8] = Cell cycle arrest in KB/HeLa cells assessed as accumulation at S phase at 3.16 nM after 24 hrs by flow cytometric analysis; assay type: functional, cell-based; details: Homo sapiens; how it was run: as §2
[9] = Cell cycle arrest in KB/HeLa cells assessed as accumulation at G1 phase at 31.6 nM after 24 hrs by flow cytometric analysis; assay type: functional, cell-based; details: Homo sapiens; how it was run: as §2
[10] = Cell cycle arrest in KB/HeLa cells assessed as accumulation at S phase at 10 nM after 24 hrs by flow cytometric analysis; assay type: functional, cell-based; details: Homo sapiens; how it was run: as §2
[11] = Cell cycle arrest in KB/HeLa cells assessed as accumulation at G2M phase at 10 nM after 24 hrs by flow cytometric analysis; assay type: functional, cell-based; details: Homo sapiens; how it was run: as §2
[12] = Cell cycle arrest in KB/HeLa cells assessed as accumulation at G1 phase at 0.3 nM after 24 hrs by flow cytometric analysis; assay type: functional, cell-based; details: Homo sapiens; how it was run: as §2
[13] = Cell cycle arrest in KB/HeLa cells assessed as accumulation at G1 phase at 316 nM after 24 hrs by flow cytometric analysis; assay type: functional, cell-based; details: Homo sapiens; how it was run: as §2
[14] = Cell cycle arrest in KB/HeLa cells assessed as accumulation at S phase at 0.3 nM after 24 hrs by flow cytometric analysis; assay type: functional, cell-based; details: Homo sapiens; how it was run: as §2
[15] = Cell cycle arrest in KB/HeLa cells assessed as accumulation at S phase at 100 nM after 24 hrs by flow cytometric analysis; assay type: functional, cell-based; details: Homo sapiens; how it was run: as §2
[16] = Cell cycle arrest in KB/HeLa cells assessed as accumulation at G1 phase at 10 nM after 24 hrs by flow cytometric analysis; assay type: functional, cell-based; details: Homo sapiens; how it was run: as §2
[17] = Cell cycle arrest in KB/HeLa cells assessed as accumulation at G1 phase at 3.16 nM after 24 hrs by flow cytometric analysis; assay type: functional, cell-based; details: Homo sapiens; how it was run: as §2
[18] = Cell cycle arrest in KB/HeLa cells assessed as accumulation at G1 phase at 1 nM after 24 hrs by flow cytometric analysis; assay type: functional, cell-based; details: Homo sapiens; how it was run: as §2
[19] = Cytotoxicity against human KB/HeLa cells after 48 hrs by XTT assay; assay type: functional, cell-based; how it was run: as §1
[20] = Cell cycle arrest in KB/HeLa cells assessed as accumulation at G1 phase at 100 nM after 24 hrs by flow cytometric analysis; assay type: functional, cell-based; details: Homo sapiens; how it was run: as §2
[21] = Cell cycle arrest in KB/HeLa cells assessed as accumulation at G2M phase at 31.6 nM after 24 hrs by flow cytometric analysis; assay type: functional, cell-based; details: Homo sapiens; how it was run: as §2
[22] = Cell cycle arrest in KB/HeLa cells assessed as accumulation at S phase at 31.6 nM after 24 hrs by flow cytometric analysis; assay type: functional, cell-based; details: Homo sapiens; how it was run: as §2
[23] = Cell cycle arrest in KB/HeLa cells assessed as accumulation at G2M phase at 0.3 nM after 24 hrs by flow cytometric analysis; assay type: functional, cell-based; details: Homo sapiens; how it was run: as §2
K562 = experiment: Antiproliferative activity against human K562 cells after 48 hrs; assay type: functional, cell-based; details: K562, 48 h
How it was run: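 Growth of K562 cells measured by counting cells with a hemocytometer after 48 h (2 days) of drug treatment. IC50 is the mean of at least three independent determinations.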

SF-268 = experiment: Cytotoxicity against human SF268 cells after 48 hrs by XTT assay; assay type: functional, cell-based; details: SF-268, 48 h; how it was run: as §1
[24] = Cell cycle arrest in KB/HeLa cells assessed as accumulation at G2M phase at 3.16 nM after 24 hrs by flow cytometric analysis; assay type: functional, cell-based; details: Homo sapiens
Tubulin [25] = biological target: Tubulin (Sus scrofa, UniProt P02554+P02550); experiment: Inhibition of porcine brain tubulin polymerization
L1210 [26] = experiment: Antiproliferative activity against mouse vincristine-resistant L1210 cells after 48 hrs by XTT assay; assay type: functional, cell-based; details: L1210, 48 h; how it was run: as §1
[27] = Antiproliferative activity against rat L12 cells after 48 hrs by XTT assay; assay type: functional, cell-based
NCI-H460 = experiment: Cytotoxicity against human NCI-H460 cells after 48 hrs by XTT assay; assay type: functional, cell-based; details: NCI-H460, 48 h; how it was run: as §1
P388 [28] = experiment: Antiproliferative activity against mouse P388 cells after 48 hrs by XTT assay; assay type: functional, cell-based; details: P388, 48 h; how it was run: as §1
SK-OV-3 = experiment: Cytotoxicity against human SKOV3 cells after 48 hrs by XTT assay; assay type: functional, cell-based; details: SK-OV-3, 48 h; how it was run: as §1
Tubulin [29] = experiment: Displacement of [3H]colchicine from biotinylated tubulin by scintillation proximity assay; assay type: protein-complex assay, Homo sapiens
[30] = Cell cycle arrest in KB/HeLa cells assessed as accumulation at G2M phase at 1000 nM after 24 hrs by flow cytometric analysis; assay type: functional, cell-based; details: Homo sapiens; how it was run: as §2
[31] = Cell cycle arrest in KB/HeLa cells assessed as accumulation at S phase at 1000 nM after 24 hrs by flow cytometric analysis; assay type: functional, cell-based; details: Homo sapiens; how it was run: as §2
[32] = Cell cycle arrest in KB/HeLa cells assessed as accumulation at S phase at 0.1 nM after 24 hrs by flow cytometric analysis; assay type: functional, cell-based; details: Homo sapiens; how it was run: as §2
RKO [33] = experiment: Cytotoxicity against human RKO cells after 48 hrs by XTT assay; assay type: functional, cell-based; how it was run: as §1
L1210 [34] = experiment: Antiproliferative activity against mouse L1210 cells after 48 hrs by XTT assay; assay type: functional, cell-based; details: L1210, 48 h; how it was run: as §1
[35] = Cell cycle arrest in KB/HeLa cells assessed as accumulation at G1 phase at 0.1 nM after 24 hrs by flow cytometric analysis; assay type: functional, cell-based; details: Homo sapiens; how it was run: as §2
P388 [36] = experiment: Antiproliferative activity against mouse adriamycin-resistant P388 cells after 48 hrs by XTT assay; assay type: functional, cell-based; details: P388, 48 h; how it was run: as §1
[37] = Antiproliferative activity against rat multidrug-resistant L12 cells after 48 hrs by XTT assay; assay type: functional, cell-based; details: L1.2, 48 h; how it was run: as §1
[38] = Cell cycle arrest in KB/HeLa cells assessed as accumulation at G2M phase at 0.1 nM after 24 hrs by flow cytometric analysis; assay type: functional, cell-based; details: Homo sapiens; how it was run: as §2
[39] = Cell cycle arrest in KB/HeLa cells assessed as accumulation at G1 phase at 1000 nM after 24 hrs by flow cytometric analysis; assay type: functional, cell-based; details: Homo sapiens; how it was run: as §2

COc1cc2c(c(OC)c1OC)-c1ccc(OC)c(=O)cc1[C@@H](NC(C)=O)CC2 [COLCHICINE]
IC50 (RKO [1]): > 14000 nM
Activity [2]: 94.7%
Activity [3]: 25.4%
EC50 [4]: 14 nM
Activity [5]: 5.2%
Activity [6]: 94.5%
Activity [7]: 10%
Activity [8]: 25.1%
Activity [9]: 0.5%
Activity [10]: 35.7%
Activity [11]: 32.1%
Activity [12]: 63.3%
Activity [13]: 0.3%
Activity [14]: 26.6%
Activity [15]: 5.1%
Activity [16]: 32.2%
Activity [17]: 64.3%
Activity [18]: 64.7%
IC50 [19]: 30 nM
Activity [20]: 0.3%
Activity [21]: 87.6%
Activity [22]: 11.9%
Activity [23]: 10.1%

COc1ccc(S(=O)(=O)Oc2c3ccccc3c(Cl)c3ccccc23)cc1
IC50 (K562): 350 nM

COc1ccc(S(=O)(=O)Oc2c3ccccc3cc3sccc23)cc1
IC50 (SF-268): 260 nM
Activity [24]: 11.3%
IC50 (RKO [1]): > 9000 nM
Activity [2]: 16.7%
Activity [3]: 26.7%
IC50 (Tubulin [25]): 910 nM
EC50 [4]: 125 nM
Activity [5]: 7%
Activity [6]: 92.1%
IC50 (L1210 [26]): 200 nM
IC50 [27]: 170 nM
Activity [7]: 11.4%
IC50 (NCI-H460): 210 nM
Activity [8]: 26.5%
IC50 (P388 [28]): 180 nM
Activity [9]: 59.8%
Activity [10]: 27.4%
Activity [11]: 11.9%
IC50 (SK-OV-3): 210 nM
Activity [12]: 61.4%
Activity [13]: 0.9%
Activity [14]: 26.6%
Activity [15]: 32.1%
IC50 (Tubulin [29]): 510 nM
Activity [30]: 88.7%
Activity [31]: 9.7%
Activity [16]: 60.7%
Activity [32]: 27.1%
IC50 (RKO [33]): 180 nM
IC50 (L1210 [34]): 190 nM
Activity [17]: 62.2%
Activity [35]: 60.6%
IC50 (P388 [36]): 180 nM
Activity [18]: 61.9%
IC50 [37]: 190 nM
IC50 [19]: 180 nM
Activity [20]: 51.2%
Activity [21]: 11.7%
Activity [38]: 12.3%
Activity [22]: 28.6%
Activity [23]: 12%
Activity [39]: 1.6%
IC50 (K562): 60 nM

COc1ccc(S(=O)(=O)Oc2c3ccccc3cc3sccc23)cc1OC
IC50 (Tubulin [25]): 1270 nM
IC50 (K562): 170 nM

COc1ccc(S(=O)(=O)Oc2c3c(nc4ccccc24)CCCC3)cc1
IC50 (Tubulin [25]): > 10000 nM
IC50 (K562): 830 nM

Cc1ccc(S(=O)(=O)Oc2c3ccccc3cc3sccc23)cc1
IC50 (Tubulin [25]): 1050 nM
IC50 (K562): 440 nM

COc1cc([N+](=O)[O-])ccc1S(=O)(=O)Oc1c2ccccc2cc2sccc12
IC50 (K562): 1400 nM

COc1cc(N)ccc1S(=O)(=O)Oc1c2ccccc2cc2sccc12
IC50 (K562): 280 nM

CC[C@]1(O)C[C@H]2CN(CCc3c([nH]c4ccccc34)[C@@](C(=O)OC)(c3cc4c(cc3OC)N(C=O)[C@H]3[C@@](O)(C(=O)OC)[C@H](OC(C)=O)[C@]5(CC)C=CCN6CC[C@]43[C@@H]65)C2)C1 [VINCRISTINE]
Activity [24]: 65.8%
Activity [2]: 95.1%
Activity [3]: 28.3%
EC50 [4]: 2.4 nM
Activity [5]: 5.9%
Activity [6]: 93.8%
Activity [7]: 17.2%
Activity [8]: 26%
Activity [9]: 1%
Activity [10]: 13.1%
Activity [11]: 86.7%
Activity [12]: 64.5%
Activity [13]: 0.2%
Activity [14]: 24%
Activity [15]: 4.8%
Activity [16]: 0.5%
Activity [32]: 27.7%
Activity [17]: 6.5%
Activity [35]: 61.2%
Activity [18]: 53.7%
Activity [20]: 0.2%
Activity [21]: 92.6%
Activity [38]: 11.1%
Activity [22]: 7.2%
Activity [23]: 11.7%

COc1cccc(S(=O)(=O)Oc2c3ccccc3cc3sccc23)c1
IC50 (Tubulin [25]): 290 nM
IC50 (K562): 250 nM

COc1ccc(S(=O)(=O)Oc2c3c(Cl)cccc3cc3cccc(Cl)c23)cc1
IC50 (Tubulin [25]): > 10000 nM
IC50 (K562): 10000 nM

COC(=O)Nc1nc2cc(C(=O)c3cccs3)ccc2[nH]1 [NOCODAZOLE]
Activity [24]: 10.6%
IC50 (RKO [1]): > 14000 nM
Activity [2]: 51.4%
Activity [3]: 23.6%
EC50 [4]: 91 nM
Activity [5]: 6%
Activity [6]: 93.2%
IC50 [27]: 300 nM
Activity [7]: 11.1%
Activity [8]: 24.8%
IC50 (P388 [28]): 70 nM
Activity [9]: 64.4%
Activity [10]: 25.7%
Activity [11]: 10%
Activity [13]: 0.9%
Activity [15]: 26.1%
Activity [16]: 64.2%
Activity [17]: 64.6%
IC50 (P388 [36]): 50 nM
Activity [18]: 65.2%
IC50 [37]: 50 nM
IC50 [19]: 140 nM
Activity [20]: 22.3%
Activity [21]: 9.9%
Activity [22]: 25.7%
